# Most compounds without a hit are left out; they make up all but 2.1% or so of the library.
# p97 ATPase inh – blocks human p97 ATPase activity. P55072. recombinant p97 ATPase, Kinase-Glo ATP luminescence, 3 h. inhibition, % at 8 µM. 0.42% of 220,000 active. AID 1481; in the data active = inhibition above about 15%;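 also: 0% = DMSO vehicle and 100% = wells lacking enzyme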
# Runt-CBFb FRET – Runt domain-CBFb interaction inhibition; Q01196+Q13951; Cerulean-Runt/Venus-CBFb FRET ratio 530/480, 1 h; inhibition, % at 20 µM; 0.46% of 220,000 active;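 active = inhibition over about 50% at 20 µM in the single-dose screen, limit read from the data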;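 also: 0% = DMSO wells and 100% = excess unlabeled CBFb competitor control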
# Target sequence (Q01196 whole entry, looked up, the tested form may be a part): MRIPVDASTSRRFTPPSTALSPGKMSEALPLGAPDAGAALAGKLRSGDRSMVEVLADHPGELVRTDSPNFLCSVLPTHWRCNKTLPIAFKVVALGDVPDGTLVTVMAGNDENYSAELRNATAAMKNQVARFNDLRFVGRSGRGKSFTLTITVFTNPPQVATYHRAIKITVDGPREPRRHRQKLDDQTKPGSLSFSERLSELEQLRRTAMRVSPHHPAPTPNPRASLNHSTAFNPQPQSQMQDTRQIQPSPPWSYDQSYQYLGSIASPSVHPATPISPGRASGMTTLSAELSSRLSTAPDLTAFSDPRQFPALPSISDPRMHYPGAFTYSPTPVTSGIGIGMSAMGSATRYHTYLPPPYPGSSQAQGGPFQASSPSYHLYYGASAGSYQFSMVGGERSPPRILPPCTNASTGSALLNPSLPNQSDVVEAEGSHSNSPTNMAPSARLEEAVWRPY
# Target sequence (Q13951 whole entry, looked up, the tested form may be a part): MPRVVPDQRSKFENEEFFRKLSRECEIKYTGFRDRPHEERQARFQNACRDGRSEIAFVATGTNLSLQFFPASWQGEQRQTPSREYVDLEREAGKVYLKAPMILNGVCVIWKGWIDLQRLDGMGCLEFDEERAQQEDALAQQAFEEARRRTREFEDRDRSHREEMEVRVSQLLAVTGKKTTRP
#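 Measured by: fluorescence energy transfer, 422 nm excitation, 530/480 nm emission; Assay system: Cerulean-Runt domain; Medium: Tris pH 7.5 buffer with BSA; Measure: loss of energy transfer signal; Controls: 5 µM unlabeled CBFb as full-inhibition high control; Incubation: protein complex preformed 1 h, compound exposure 1 h, room temperature, dark.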
# TbHK1 inh – T. brucei hexokinase 1 inhibition; recombinant TbHK1, G6PDH-coupled NADH A340; inhibition, % at 10 µM; 0.11% of 220,000 active; AID 1430;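 active = inhibition of 50% or more in the single-dose primary screen; inactive = inhibition below 50%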
# Runt-SMMHC FRET – blocks binding of human RUNX1 Runt domain to CBFb-SMMHC | AID 1434 | inhibition, % at 20 µM | Q01196+Q13951 | 0.74% of 220,000 active | Cerulean-Runt/Venus-CBFb-SMMHC FRET ratio 530/480, 1 h;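 active = mean inhibition across duplicate retests at 20 µM reaching about 50%, limit read from the data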;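 also: 0% = DMSO wells and 100% = wells with excess untagged CBFb-SMMHC; inhibitors lower the FRET ratio by blocking Runt binding to CBFb-SMMHC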
# Hck Nef HTS – inhibitors of human Hck kinase activated by Nef. P08631. Recombinant Hck-YEEI plus Nef, Z-Lyte FRET kinase assay. inhibition, % at 20 µM. 0.68% of 220,000 active;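 active = Hck-Nef kinase inhibition above about 50%, limit read from the data; inactive = inhibition below that limit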;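 also: 0% = DMSO with Hck plus Nef and 100% = Hck alone without Nef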
# RanGTP-Impb inh – inhibitors of RanGTP-importin-beta interaction, primary screen, biochemical, FRET, CFP-Ran, YFP-importin-beta, homogeneous; cell-free CFP-Ran/YFP-importin-beta FRET ratio; 1.1% of 300,000 active; inhibition, % (test concentration not listed);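 active = more than half of the replicate wells show a fall in the fluorescence ratio signal beyond about 16%, limit read from the data, passing the limit was not always enough; inconclusive = exactly half of the replicate wells pass the set limit; inactive = fewer than half of replicates pass the limit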;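 also: 0% = DMSO wells and 100% = Ran loaded with GDP instead of GTP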
# Numbers without * were called inactive; ? = inconclusive; . = no result given; + = active, no number.
SMILES,p97 ATPase inh,Runt-CBFb FRET,TbHK1 inh,Runt-SMMHC FRET,Hck Nef HTS,RanGTP-Impb inh
O=c1oc2c(CN3CCOCC3)c(O)ccc2c2c1CCC2,3,21,-34,54*,85*,.
CC1CCc2[nH]c3ccc(C(=O)NCCCOC(C)C)cc3c2C1 (stereo unspecified),-3,0,-6,8,-5,22*
Cc1nc2c(c(=O)n1Cc1ccccc1Cl)c1nc3ccccc3nc1n2Cc1ccco1,.,33,.,20,.,.
CC(C)CCN(C(=O)Nc1ccc(Cl)cc1)C1CCN(C(C)C)CC1,3,1,2,-4,30,-2
O=Cc1c(N2CCN(CCO)CC2)nc2ccccn2c1=O,.,.,.,.,.,79*
CCn1c(C(=O)O)c(CC(=O)Nc2ccccc2OC)c2ccccc21,.,.,.,.,.,-3
CCCCCNc1nc2sc3c(c2c(=O)n1-c1cccc(Cl)c1)CCN(C)C3,5,44,-34,103*,6,44*
CC1C2(C)OCC(C#N)(C(=N)O2)C1(C#N)C#N (stereo unspecified),2,21,4,51*,8,7
Cc1cc(C)c2c(N)c(C(=O)c3ccc(Cl)cc3Cl)sc2n1,5,6,14,-14,2,4
CCOc1cc(C2C(C#N)=C(N)Oc3cc(N)ccc32)ccc1O (stereo unspecified),.,.,.,.,.,69*
CC(=O)c1ccccc1OC(=O)COc1ccc(Cl)cc1C,5,2,-2,-2,-113,-3
COc1ccccc1NC(=O)CSc1nc(=O)n(Cc2ccncc2)c2c1CCCC2,.,.,.,.,.,6
COc1cccc(NC(=O)c2nnn(Cc3ccc(Br)cc3F)c2N)c1,1,-1,-5,1,-4,1
Cc1ccc(C(=O)NNc2cc(=O)n(C)c(=O)n2C)cc1C,1,20,-3,49,6,28*
CC(=O)[C@@H]1[C@@H]2C(=O)N(c3ccc(F)c(Cl)c3)C(=O)[C@@H]2C2c3ccccc3C=CN21 (stereo partly specified),1,-14,-6,-63,-5,?
CC(C)CN1C=C2C(=O)C(C)(OC(=O)C3CCCC3)C(=O)C=C2C=C1c1ccsc1 (stereo unspecified),.,-1,-26,7,28,-4
CCCCC1C(C#N)=C(C)NC2=C1C(=O)CC(C)(C)C2 (stereo unspecified),3,32,-11,69*,25,9
Cn1c(=O)nc2n(Cc3ccccc3)c3cccc(Cl)c3cc-2c1=O,-2,95*,-9,60*,3,64*
COc1ccc([C@@H]2[C@@H]3C(=O)N(C(C)(C)C)C(=O)[C@@H]3[C@]3(Cc4ccc(Cl)cc4)C(=O)N(c4cccc(C)c4)C(=O)N23)cc1,.,.,.,.,.,-4
Cc1onc(-c2ccccc2)c1C(=O)Nc1sc2c(c1C#N)CCC2,1,9,-4,7,18,46*
COc1ccc(C2CC(c3ccccc3)=NN2c2ccc(/C=N/NC(=O)c3ccncc3)cc2)cc1 (stereo unspecified),-1,-112,-5,-248,4,19*
Cc1cc(NC(=O)c2cnc3ccccn3c2=O)no1,4,.,-11,.,8,.
Cc1cc(-n2c(=O)c(C#N)cc3c(=O)n4ccccc4nc32)no1,1,12,-3,65*,+,161*
NC(N)=NC(N)=Nc1cccc2ccccc12,-2,3,2,17,-10,3
COc1cc(C#N)c(NC(=S)N2CCOCC2)cc1OC,5,1,-3,2,23,4
SMILES,p97 ATPase inh,Runt-CBFb FRET,TbHK1 inh,Runt-SMMHC FRET,Hck Nef HTS,RanGTP-Impb inh
COc1ccc(C(C)=O)cc1CSc1nnc(C)n1-c1ccccc1,1,0,-5,-2,5,-2
COc1cccc(/C=N/NC(=O)COc2cccc3cccnc23)c1O,2,6,-4,20,-1,-2
CC(CCCC(C)(C)O)NCc1cn[nH]c1-c1ccc2c(c1)OCO2 (stereo unspecified),1,-1,-6,-3,5,1
CCCn1nc(NC(=O)c2ccncc2)c2cc3ccccc3nc21,2,3,-4,14,6,6
CC(C)n1c(=NC(=O)c2ccco2)c(C#N)cc2c(=O)n3ccccc3cc21,3,5,-6,83*,25,107*
O=C(/C=C/c1ccccc1[N+](=O)[O-])NC1CCCC1,2,1,-9,-23,2,-4
CCOC(=O)/C(C#N)=C/c1c(N2CCN(C)CC2)nc2ccccn2c1=O,.,.,.,.,.,101*
COC(=O)c1ccc([C@H]2CC(=O)O2)cc1,.,.,.,.,.,1
COC(=O)c1cc(S(=O)(=O)N2CCN(c3ccccc3)CC2)c[nH]1,.,.,.,.,.,29*
CCc1ccc(-c2cc(C(F)(F)F)n3nc(C(=O)Nc4cnn(Cc5ccc(C)cc5)c4)cc3n2)s1,-1,-50,3,-4,6,39*
O=c1[nH]cccc1-c1nc2ccccc2[nH]1,.,.,.,.,.,1
CCc1cccc(C)c1NC(=O)CSc1nc2ccncc2[nH]1,.,.,.,.,.,-5
CCN(CC)CCCNC(=O)CCC(=O)Nc1ccc2nc(N3CCC(C)CC3)cc(C)c2c1,-2,-5,-11,-14,88*,-4
O=c1[nH]c2c(s1)C(c1ccc(O)cc1)C1C3CCC(C3)C1S2 (stereo unspecified),1,16,0,11,1,-2
CCOc1ccc(N2C(=O)S/C(=C\c3ccc(O)c(OC)c3)C2=O)cc1,-3,-16,1,-49,32,-6
N#C/C(=C(/O)COc1ccc(Cl)cc1)c1nc2ccccc2s1,2,-3,-36,-3,-4,-4
COc1ccc(C(=O)NN=C2CCCC2)cc1,.,.,.,.,.,28*
CCOC(=O)C1=C(CSc2nc(C)ccc2C#N)OC(N)=C(C#N)C1c1cccc(OC)c1OC (stereo unspecified),-5,24,-6,8,0,18*
COc1cc(C2NC(=O)NC(C)=C2C(=O)OCc2ccc(C)cc2)cc(OC)c1OC (stereo unspecified),.,.,.,.,.,29*
NC(=O)CC(NC(=O)Cc1cccc2ccccc12)c1ccc(N2CCc3ccccc3C2)c([N+](=O)[O-])c1 (stereo unspecified),.,-5,-9,0,23,-2

# Assay outcomes as filed in PubChem BioAssay.
